{
  "source": "ChEMBL document CHEMBL1131093",
  "about": "“ATP-Citrate lyase as a target for hypolipidemic intervention. 2. Synthesis and evaluation of (3R,5S)-omega-substituted-3-carboxy-3, 5-dihydroxyalkanoic acids and their gamma-lactone prodrugs as inhibitors of the enzyme in vitro and in vivo” (J Med Chem, 1998)",
  "key": {"HepG2 [1]": {"tested_on": "HepG2", "test": "Inhibition of ATP levels in HepG2 cells was measured at 15 uM concentration.", "assay_type": "functional, Homo sapiens", "design": "scale not given: the % may be the effect or the level left", "summary_of_the_method": "(§1)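 Compounds were applied to HepG2 cells as their γ-lactone prodrugs. De novo cholesterol synthesis, fatty acid synthesis and cellular ATP levels were each expressed as % of control. Significance was marked at p < 0.001.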"}, "HepG2 [2]": {"tested_on": "HepG2", "test": "Inhibition of fatty acid synthesis in HepG2 cells was measured at 5 uM concentration.", "assay_type": "functional, Homo sapiens", "design": "scale not given: the % may be the effect or the level left", "summary_of_the_method": "as §1"}, "HepG2 [3]": {"tested_on": "HepG2", "test": "Inhibition of ATP levels in HepG2 cells was measured at 30 uM concentration.", "assay_type": "functional, Homo sapiens", "design": "scale not given: the % may be the effect or the level left", "summary_of_the_method": "as §1"}, "HepG2 [4]": {"tested_on": "HepG2", "test": "Inhibition of fatty acid synthesis in HepG2 cells was measured at 30 uM concentration.", "assay_type": "functional, Homo sapiens", "design": "scale not given: the % may be the effect or the level left", "summary_of_the_method": "as §1"}, "HepG2 [5]": {"tested_on": "HepG2", "test": "Inhibition of ATP levels in HepG2 cells was measured at 5 uM concentration.", "assay_type": "functional, Homo sapiens", "design": "scale not given: the % may be the effect or the level left", "summary_of_the_method": "as §1"}, "HepG2 [6]": {"tested_on": "HepG2", "test": "Inhibition of cholesterol synthesis in HepG2 cells was measured at 5 uM concentration.", "assay_type": "functional, Homo sapiens", "design": "scale not given: the % may be the effect or the level left", "summary_of_the_method": "as §1"}, "HepG2 [7]": {"tested_on": "HepG2", "test": "(§2) Inhibition of fatty acid synthesis in HepG2 cells was measured at 15 uM concentration.", "assay_type": "functional, Homo sapiens", "design": "scale not given: the % may be the effect or the level left", "summary_of_the_method": "as §1"}, "HepG2 [8]": {"tested_on": "HepG2", "test": "as §2", "assay_type": "functional, Homo sapiens", "design": "scale not given: the % may be the effect or the level left", "summary_of_the_method": "as §1", "remark": "listed apart in the source"}, "HepG2 [9]": {"tested_on": "HepG2", "test": "Inhibition of cholesterol synthesis in HepG2 cells was measured at 30 uM concentration.", "assay_type": "functional, Homo sapiens", "design": "scale not given: the % may be the effect or the level left", "summary_of_the_method": "as §1"}, "HepG2 [10]": {"tested_on": "HepG2", "test": "Inhibition of cholesterol synthesis in HepG2 cells was measured at 15 uM concentration.", "assay_type": "functional, Homo sapiens", "design": "scale not given: the % may be the effect or the level left", "summary_of_the_method": "as §1"}, "HepG2 [11]": {"tested_on": "HepG2", "test": "Inhibition of cholesterol synthesis in HepG2 cells was measured at 10 uM concentration.", "assay_type": "functional, Homo sapiens", "design": "scale not given: the % may be the effect or the level left", "summary_of_the_method": "as §1"}, "HepG2 [12]": {"tested_on": "HepG2", "test": "Inhibition of ATP levels in HepG2 cells was measured at 10 uM concentration.", "assay_type": "functional, Homo sapiens", "design": "scale not given: the % may be the effect or the level left", "summary_of_the_method": "as §1"}, "Rattus norvegicus [13]": {"tested_on": "Rattus norvegicus", "test": "% Reduction of plasma triglyceride in the rat was measured at dose 75 mg/kg/d", "assay_type": "functional", "summary_of_the_method": "(§3)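 Male Sprague-Dawley rats were kept on a reverse 12 h light/12 h dark cycle with free access to RM1 powdered diet and water. Compound was given orally by gavage as two doses 24 h apart. Blood was drawn mid dark cycle, 4 h after the second dose, into EDTA. Plasma was separated at 1500g for 15 min. Triglyceride was measured enzymatically (GPO-PAP) and reported as % reduction from control.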"}, "HepG2 [14]": {"tested_on": "HepG2", "test": "Inhibition of cholesterol synthesis in HepG2 cells was measured at 3 uM concentration.", "assay_type": "functional, Homo sapiens", "design": "scale not given: the % may be the effect or the level left", "summary_of_the_method": "as §1"}, "Rattus norvegicus [15]": {"tested_on": "Rattus norvegicus", "test": "% Reduction of plasma triglyceride in the rat was measured at dose 37.5 mg/kg/d", "assay_type": "functional", "summary_of_the_method": "as §3"}, "HepG2 [16]": {"tested_on": "HepG2", "test": "Inhibition of fatty acid synthesis in HepG2 cells was measured at 10 uM concentration.", "assay_type": "functional, Homo sapiens", "design": "scale not given: the % may be the effect or the level left", "summary_of_the_method": "as §1"}, "HepG2 [17]": {"tested_on": "HepG2", "test": "Inhibition of ATP levels in HepG2 cells was measured at 3 uM concentration.", "assay_type": "functional, Homo sapiens", "design": "scale not given: the % may be the effect or the level left", "summary_of_the_method": "as §1"}, "HepG2 [18]": {"tested_on": "HepG2", "test": "Inhibition of fatty acid synthesis in HepG2 cells was measured at 3 uM concentration.", "assay_type": "functional, Homo sapiens", "design": "scale not given: the % may be the effect or the level left", "summary_of_the_method": "as §1"}, "HepG2 [19]": {"tested_on": "HepG2", "test": "Inhibition of ATP levels in HepG2 cells was measured at 28.2 uM concentration.", "assay_type": "functional, Homo sapiens", "design": "scale not given: the % may be the effect or the level left"}},
  "note": "“And” between values parts separate entries of the source, which are not always exact repeats. Equal values may be shown once.",
  "data": [
    {"smiles": "O=C(O)C[C@@]1(O)C[C@@H](CCCCCCc2ccc(Cl)cc2Cl)OC1=O", "note": "(stereo in doubt; (-)-77)", "values": [
      {"measurement": "Control", "setting": "HepG2 [1]", "result": "99% and 98%"},
      {"measurement": "Control", "setting": "HepG2 [2]", "result": 123, "unit": "%"},
      {"measurement": "Control", "setting": "HepG2 [3]", "result": 98, "unit": "%"},
      {"measurement": "Control", "setting": "HepG2 [4]", "result": 39, "unit": "%"},
      {"measurement": "Control", "setting": "HepG2 [5]", "result": 101, "unit": "%"},
      {"measurement": "Control", "setting": "HepG2 [6]", "result": 105, "unit": "%"},
      {"measurement": "Control", "setting": "HepG2 [7]", "result": 90, "unit": "%"},
      {"measurement": "Control", "setting": "HepG2 [8]", "result": 82, "unit": "%"},
      {"measurement": "Control", "setting": "HepG2 [9]", "result": 9, "unit": "%"},
      {"measurement": "Control", "setting": "HepG2 [10]", "result": "37% and 33%"}
    ]},
    {"smiles": "O=C(O)C[C@@]1(O)C[C@@H](CCCCCCc2ccc(Cl)cc2Cl)OC1=O", "note": "(stereo in doubt; (+)-77)", "values": [
      {"measurement": "Control", "setting": "HepG2 [1]", "result": 100, "unit": "%"},
      {"measurement": "Control", "setting": "HepG2 [2]", "result": 113, "unit": "%"},
      {"measurement": "Control", "setting": "HepG2 [3]", "result": 99, "unit": "%"},
      {"measurement": "Control", "setting": "HepG2 [4]", "result": 25, "unit": "%"},
      {"measurement": "Control", "setting": "HepG2 [6]", "result": 95, "unit": "%"},
      {"measurement": "Control", "setting": "HepG2 [7]", "result": 81, "unit": "%"},
      {"measurement": "Control", "setting": "HepG2 [8]", "result": 69, "unit": "%"},
      {"measurement": "Control", "setting": "HepG2 [9]", "result": 11, "unit": "%"},
      {"measurement": "Control", "setting": "HepG2 [10]", "result": "52% and 41%"}
    ]},
    {"smiles": "Cc1cn(-c2cc(Cl)ccc2CCCCCC[C@@H]2C[C@](O)(CC(=O)O)C(=O)O2)cc1C", "values": [
      {"measurement": "Control", "setting": "HepG2 [11]", "result": 82, "unit": "%"},
      {"measurement": "Control", "setting": "HepG2 [12]", "result": "96% and 101%"},
      {"measurement": "Reduction", "setting": "Rattus norvegicus [13]", "result": 20, "unit": "%"},
      {"measurement": "Control", "setting": "HepG2 [14]", "result": 104, "unit": "%"},
      {"measurement": "Reduction", "setting": "Rattus norvegicus [15]", "result": 10, "unit": "%"},
      {"measurement": "Control", "setting": "HepG2 [16]", "result": "75% and 89%"},
      {"measurement": "Control", "setting": "HepG2 [17]", "result": 98, "unit": "%"},
      {"measurement": "Control", "setting": "HepG2 [18]", "result": 102, "unit": "%"},
      {"measurement": "Control", "setting": "HepG2 [19]", "result": 96, "unit": "%"}
    ]}
  ]
}
